# Experimental data reported in ChEMBL document CHEMBL1125615, “A highly specific aldose reductase inhibitor, ethyl 1-benzyl-3-hydroxy-2(5H)-oxopyrrole-4-carboxylate, and its congeners” (J Med Chem, 1991).
# Values joined by “and” are separate entries in the source; they are usually repeats but may differ in a detail not shown here. Equal values may be shown once.
# Key:
# Rattus norvegicus [1] = species: Rattus norvegicus; experiment: Percent inhibition of sorbitol accumulation in rat sciatic nerve was measured; format: functional
# Procedure, shortened: (§1)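 Streptozotocin 85 mg/kg i.v. at 0 h to induce diabetes in rats; compound 100 mg/kg orally at 4, 7 and 24 h; killed at 27 h. Sorbitol in sciatic nerve or lens compared with untreated diabetic rats, n = 6 per group; Student's t test.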
# [2] = target: T1, Aldo-keto reductase family 1 member B1 (Rattus norvegicus, UniProt P07943); experiment: Inhibition of rat lens aldose reductase was measured
# [3] = (§2) Inhibitory activity measured against rat lens aldose reductase using 3-pyridinecarboxaldehyde as substrate
# Procedure, shortened: (§3)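 Purified rat lens aldose reductase and homogeneous pig kidney aldehyde reductase, assayed in 50 mM K phosphate pH 7.0 with 0.1 mM NADPH and 5 mM 3-pyridinecarboxaldehyde; substrate-started, NADPH loss at 340 nm over 12 min, 25 °C. IC50 by log linear regression; selectivity = aldehyde IC50 / aldose IC50.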
# [4] = target: T2, Aldo-keto reductase family 1 member A1 (Sus scrofa) (UniProt P50578); experiment: Inhibitory activity measured against pig kidney aldehyde reductase using 3-pyridinecarboxaldehyde as substrate at 2e-4; conditions: concentration not given here
# T2 sequence (whole entry): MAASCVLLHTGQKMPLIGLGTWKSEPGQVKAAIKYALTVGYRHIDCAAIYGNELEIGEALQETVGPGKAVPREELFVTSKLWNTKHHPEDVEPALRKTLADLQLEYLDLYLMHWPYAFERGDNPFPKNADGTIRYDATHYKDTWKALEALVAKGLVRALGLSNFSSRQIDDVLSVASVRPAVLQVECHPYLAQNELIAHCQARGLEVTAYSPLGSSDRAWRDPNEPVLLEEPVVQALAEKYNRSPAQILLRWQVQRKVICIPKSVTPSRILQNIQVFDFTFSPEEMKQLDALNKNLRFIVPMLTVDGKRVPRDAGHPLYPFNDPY
# Procedure, shortened: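 Pig kidney aldehyde reductase, purified to homogeneity, was tested at 2 × 10^-4 M inhibitor in 50 mM potassium phosphate pH 7.0 with 0.1 mM NADPH and 5 mM 3-pyridinecarboxaldehyde. The reaction was started with substrate, and NADPH loss was read at 340 nm for 12 min at 25 °C. The value is percent inhibition.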
# [5] = target: T3, Aldo-keto reductase family 1 member B1 (Homo sapiens, UniProt P15121); experiment: In vitro inhibition of human placental aldose reductase.
# Procedure, shortened: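 Human placental aldose reductase, partly purified (placentae homogenized in 0.1 M K phosphate pH 7.0 with 5 mM 2-mercaptoethanol, spun 33000g, peak fractions pooled). Assay in 50 mM K phosphate pH 7.1 with 0.4 M ammonium sulfate, 0.067 mM NADPH, 1.0 mM DL-glyceraldehyde; enzyme set to 4 milliunits; NADPH oxidation at 340 nm, 25 °C, 10 min. IC50 by log linear regression.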
# [6] = target: T4, Aldo-keto reductase family 1 member A1 (Sus scrofa, UniProt P50578); experiment: (§4) Selectivity ratio measured as the IC50 ratio of aldehyde/aldose reductase values
# T4 sequence (P50578 whole entry): T2 sequence (whole entry)
# [7] = Inhibitory activity measured against pig kidney aldehyde reductase using 3-pyridinecarboxaldehyde as substrate; procedure, shortened: as §3
# [8] = target: T1, Aldo-keto reductase family 1 member B1; experiment: as §2
# [9] = Physicochemical property was determined; b=could not be measured; format: ADME
# [10] = as §4
# Procedure, shortened: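 Ratio of the pig kidney aldehyde reductase IC50 to the rat lens aldose reductase IC50. Both purified enzymes were assayed in 50 mM potassium phosphate pH 7.0 with 0.1 mM NADPH and 5 mM 3-pyridinecarboxaldehyde, started with substrate, reading NADPH loss at 340 nm for 12 min at 25 °C. IC50s came from log-linear regression.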
# [11] = target: T3, Aldo-keto reductase family 1 member B1; experiment: Inhibitory activity measured in vitro against human placental aldose reductase at a concentration of 10e-5 M
# [12] = Physicochemical property was determined; format: ADME
# Rattus norvegicus [13] = species: Rattus norvegicus; experiment: Percent inhibition of sorbitol accumulation in rat lens was measured; format: functional, Lens of camera-type eye; procedure, shortened: as §1
structure (smiles),measurement,setting,value
CCOC(=O)C1=C(O)C(=O)N(Cc2ccncc2)C1,Inhibition,Rattus norvegicus [1],28%
same,IC50,[2],110 nM
same,Selectivity ratio,[3],> 1800
same,inhibition,[4],9%
same,IC50,[5],200 nM
CCOC(=O)C1=C(O)C(=O)N(Cc2ccco2)C1,IC50,[5],3300 nM
O=C1NC(=O)C2(N1)c1ccccc1-c1ccc(F)cc12 (configuration not stated) [ALCONIL],IC50,[6],27 nM
same,Selectivity ratio,[7],0.1
same,IC50,[8],300 nM
CCOC(=O)C1=C(O)C(=O)N(C2c3ccccc3-c3ccccc32)C1,IC50,[5],300 nM
CCOC(=O)C1=C(O)C(=O)N(Cc2ccccn2)C1,IC50,[5],440 nM
COc1ccc2c(C(=S)N(C)CC(=O)O)cccc2c1C(F)(F)F [TOLRESTAT],IC50,[8],29 nM
O=C1CCN(Cc2ccccc2)C1=O,pKa,[9],Could not be measured
CCOC(=O)C1C(=O)C(=O)NC12CCOc1ccc(F)cc12 (configuration not stated),inhibition,[4],11%
same,IC50,[8],910 nM
same,Selectivity ratio,[10],> 200
CCOC(=O)C1=C(O)C(=O)N(Cc2ccc(Br)cc2)C1,IC50,[5],500 nM
CCOC(=O)C1=C(O)C(=O)N(Cc2ccccc2Cl)C1,IC50,[5],2300 nM
O=C(O)Cc1nn(Cc2ccc(Br)cc2F)c(=O)c2ccccc12 [PONALRESTAT],IC50,[6],2000 nM
same,Selectivity ratio,[7],71.4
same,IC50,[8],28 nM
CCOC(=O)C1=C(O)C(=O)N(Cc2cccs2)C1,IC50,[5],380 nM
CC(C)(C)OC(=O)C1=C(O)C(=O)N(Cc2ccccc2)C1,inhibition,[11],27%
CCOC(=O)C1=C(O)C(=O)N([C@@H](C)c2ccccc2)C1,IC50,[5],1200 nM
CS(=O)(=O)C1CN(Cc2ccccc2)C(=O)C1=O (configuration not stated),pKa,[12],5.1
CSC1CN(Cc2ccccc2)C(=O)C1=O (configuration not stated),pKa,[12],7.3
CCOC(=O)C1=C(O)C(=O)N(Cc2ccccc2)C1,Inhibition,Rattus norvegicus [1],51% and 42%
same,inhibition,[4],2%
same,IC50,[5],260 nM
CCOC(=O)C1=C(O)C(=O)N(Cc2cccc3ccccc23)C1,IC50,[5],2300 nM
CCCOC(=O)C1=C(O)C(=O)N(Cc2ccccc2)C1,IC50,[5],1900 nM
CCCC(CCC)C(=O)O [VALPROATE SODIUM],IC50,[6],89000 nM
same,Selectivity ratio,[7],0.2
same,IC50,[8],380000 nM
CC1CN(Cc2ccccc2)C(=O)C1=O (configuration not stated),pKa,[12],10.6
CCOC(=O)C1=C(O)C(=O)N(CC2CCCCC2)C1,inhibition,[11],64%
CCOC(=O)C1=C(O)C(=O)N(c2cccc3ccccc23)C1,inhibition,[11],36%
CC(/C=C1\SC(=S)N(CC(=O)O)C1=O)=C\c1ccccc1,IC50,[6],1500 nM
CCOC(=O)C1=C(O)C(=O)N(Cc2ccc(Cl)cc2)C1,IC50,[5],310 nM
COC(=O)C1=C(O)C(=O)N(Cc2ccccc2)C1,IC50,[5],2600 nM
CCOC(=O)C1=C(O)C(=O)N(Cc2ccc(Cl)c(Cl)c2)C1,IC50,[5],240 nM
CCOC(=O)C1=C(O)C(=O)N(C2CCCCC2)C1,inhibition,[11],22%
CCOC(=O)C1=C(O)C(=O)N(CCc2ccccc2)C1,IC50,[5],2500 nM
CC(C)(C)OC(=O)C1=C(O)C(=O)N(Cc2cccs2)C1,Inhibition,Rattus norvegicus [1],37%
same,inhibition,[11],9%
same,Inhibition,Rattus norvegicus [13],36%
CCOC(=O)C1=C(O)C(=O)N(c2ccccc2)C1,inhibition,[11],28%
CC1(S(=O)(=O)O)CC(=O)c2ccccc2C1=O (configuration not stated) [MENADIONE SULFUROUS ACID],IC50,[6],490000 nM
same,Selectivity ratio,[7],6
same,IC50,[8],82000 nM
CCOC(=O)C1=C(O)C(=O)N(Cc2ccc(OC)cc2)C1,IC50,[5],410 nM
CCOC(=O)C1=C(O)C(=O)N([C@H](C)c2ccccc2)C1,IC50,[5],840 nM
